Screening data from PubChem BioAssay.
Compounds with a hit are over-represented: about 2.9% of the library has one in this group of screens.
Runt-CBFb FRET – inhibitors of human RUNX1 Runt domain binding to CBFb. inhibition, % at 20 µM. Q01196+Q13951. 220,000 compounds, 0.46% hits. AID 1496. Cerulean-Runt/Venus-CBFb FRET ratio 530/480, 1 h;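 active = inhibition over about 50% at 20 µM in the single-dose screen, limit read from the data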;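 note: 0% = DMSO wells and 100% = excess unlabeled CBFb competitor control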
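Buffer or medium: Tris pH 7.5 buffer with BSA. Assay system: Cerulean-labeled Runt domain protein. Amount: each fluorescent fusion protein 100 nM. Read-out basis: loss of energy transfer signal. Incubation: 1 h compound exposure, room temperature. Probe or stimulus: Venus-CBFb binding partner, 100 nM. Detection: FRET, excitation 422 nm, emission at 530 and 480 nm.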
Wee1 stabilizer – human Wee1 degradation inhibition, primary screen | P30291 | reporter increase, % at 5 µM | AID 1321 | 220,000 compounds, 1.2% hits | HeLa Luc-Wee1K328M stability, luciferase luminescence; 100% = proteasome inhibitor MG132 effect;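 active = activation above the mean of all tested compounds plus 3 SD, set per screening run, cut at about 8.8% in these data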;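 note: cells exposed to compound for 20 h before luminescence read; 0% = DMSO alone and 100% = MG132 at 30 µM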
Target sequence (P30291 whole entry K328M): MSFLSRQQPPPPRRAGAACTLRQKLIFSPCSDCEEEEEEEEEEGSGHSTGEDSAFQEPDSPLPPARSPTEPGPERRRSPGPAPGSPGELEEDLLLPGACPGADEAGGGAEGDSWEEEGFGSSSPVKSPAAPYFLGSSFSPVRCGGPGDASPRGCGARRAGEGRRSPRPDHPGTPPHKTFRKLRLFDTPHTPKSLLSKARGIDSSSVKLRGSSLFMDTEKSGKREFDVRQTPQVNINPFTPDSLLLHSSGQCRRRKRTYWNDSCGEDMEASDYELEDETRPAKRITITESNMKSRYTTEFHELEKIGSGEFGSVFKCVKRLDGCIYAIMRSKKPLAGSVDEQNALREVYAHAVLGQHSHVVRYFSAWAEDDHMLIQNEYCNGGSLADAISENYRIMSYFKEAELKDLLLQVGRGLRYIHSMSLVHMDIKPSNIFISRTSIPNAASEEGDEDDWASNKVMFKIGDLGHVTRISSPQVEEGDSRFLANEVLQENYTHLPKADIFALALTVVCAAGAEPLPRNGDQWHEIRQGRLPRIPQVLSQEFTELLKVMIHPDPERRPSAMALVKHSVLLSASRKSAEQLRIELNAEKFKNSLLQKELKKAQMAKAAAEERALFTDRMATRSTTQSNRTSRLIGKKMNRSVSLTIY
Runt-SMMHC FRET – blocks binding of human RUNX1 Runt domain to CBFb-SMMHC. Q01196+Q13951. Cerulean-Runt/Venus-CBFb-SMMHC FRET ratio 530/480, 1 h. inhibition, % at 20 µM. 220,000 compounds, 0.74% hits;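 active = mean inhibition across duplicate retests at 20 µM reaching about 50%, limit read from the data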;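 note: 0% = DMSO wells and 100% = wells with excess untagged CBFb-SMMHC; inhibitors lower the FRET ratio by blocking Runt binding to CBFb-SMMHC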
proKLK7 act – activates the human kallikrein-7 zymogen; 370,000 compounds, 0.9% hits; activation, % at 7 µM; purified proKLK7, EDANS-DABCYL substrate fluorescence; 100% is mature enzyme control, 0% vehicle;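 active = activation above the mean of all tested compounds plus 3 SD, computed per campaign excluding outliers beyond control limits, cut at about 13% in these data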
RanGTP-Impb inh – disruptors of Ran-importin-beta complex formation – biochemical, FRET, CFP-Ran, YFP-importin-beta, homogeneous, primary screen | cell-free CFP-Ran/YFP-importin-beta FRET ratio | inhibition, % (concentration not given with the values) | 300,000 compounds, 1.1% hits;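 active = more than half of the replicate wells show a fall in the fluorescence ratio signal beyond about 16%, limit read from the data, passing the limit was not always enough; inconclusive = exactly half of the replicate wells pass the set limit; inactive = fewer than half of replicates pass the limit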;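 note: 0% = DMSO wells and 100% = Ran loaded with GDP instead of GTP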
AI-2 QS modul – modulates the Vibrio harveyi AI-2 quorum sensing system; 300,000 compounds, 0.4% hits; Vibrio harveyi JMH597 AI-2 luminescence/OD600 ratio, 9 h; stronger effect = lower value; strain lacks LuxN and CqsS sensors; 0 = neutral-control median; activity change, % at 7.5 µM; in the data active = activity change below about -75%, passing the limit was not always enough; inconclusive = no clear call, values can overlap the other calls;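 note: luminescence divided by OD600 gain over 9 h not by final OD600 alone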
proKLK7 act conf – confirmation of human kallikrein-7 zymogen activators; shares compounds with proKLK7 act; purified proKLK7, EDANS-DABCYL substrate fluorescence; scaled: vehicle 0, mature enzyme 100; activation, % at 7 µM; 3,200 compounds, 68% hits; AID 686949;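 active = activation, as change over the incubation, above the mean of all tested compounds plus 3 SD, cut at about 13% in these data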
EDANS-DABCYL int – fluorescence interference counter-screen for KLK7 activators. shares compounds with proKLK7 act. activation, % at 7 µM. 3,200 compounds, 80% hits. EDANS-DABCYL substrate fluorescence interference, no enzyme, 4 h; solvent 0%, active enzyme control 100%;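 active = activation above the all-compound mean plus 3 SD, ignoring values outside control-based bounds, cut at about 4.8% in these data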;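 note: value is the 4 h activation minus the activation read at time zero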
EDANS interf – EDANS fluorescence interference in dose response, no enzyme; 250 compounds, 20% hits; EC50, µM; shares compounds with proKLK7 act; EDANS-DABCYL peptide fluorescence interference;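 active = compounds that raise the fluorescence signal in this interference counterscreen, with EC50 at or below 10 µM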;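 note: intact quenched peptide substrate alone read at 355 nm excitation and 520 nm emission; signal is fluorescence gain from T0 to T4 after four hours at room temperature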
* = called active by the depositor; ? = inconclusive; . = no result shown.

SMILES | Runt-CBFb FRET | Wee1 stabilizer | Runt-SMMHC FRET | proKLK7 act | RanGTP-Impb inh | AI-2 QS modul | proKLK7 act conf | EDANS-DABCYL int | others
O=C(NCc1ccco1)c1nc2nc(-c3cccs3)cc(C(F)(F)F)n2n1 | 8 | 3 | 18 | 56* | 3 | 43 | 61* | 68*
COc1cccc2sc(Nc3nnc(-c4ccccc4Cl)o3)nc12 | -6 | 8 | 5 | 1 | -11 | 27 | . | .
CC(C)C1NC2(C(=O)c3ccccc3C2=O)C2C(=O)N(c3ccc(F)cc3)C(=O)C12 (configuration not stated) | -56 | 3 | -86 | 20* | -61 | 28 | 1 | -1
CCCc1c(-c2ccc(Cl)cc2)ncn1CCc1ccccc1OC | . | . | . | 0 | . | . | . | .
CCCc1cc(=O)oc2c(CN3CCOCC3)c(O)ccc12 | . | -1 | 90* | 75* | 5 | -1 | 72* | 63*
Cc1occc1-c1nnc(SCC(=O)c2cc3ccccc3oc2=O)o1 | 8 | 0 | -2 | -3 | 6 | 5 | . | .
CCC(C)C(=O)Nc1cc(C(=O)OC)ccc1C(=O)OC (configuration not stated) | 3 | -4 | -1 | . | 5 | 27 | . | .
CCOC(=O)[C@]12CCCC3=C1N(CCC3)C(=O)[C@@H](CC(=O)N1CCN(C(=O)C3CC3)CC1)C2 | . | . | . | 0 | . | . | . | .
Cc1cc(C)n2c(Br)c(CN3CCCC(C)C3)nc2n1 (configuration not stated) | 2 | -2 | 2 | 15* | 2 | 9 | 14* | 16*
Cc1nn(-c2ccccc2)c2c1C(c1ccccc1)C(C#N)=C(N)O2 (configuration not stated) | -2 | -2 | 2 | 0 | 1 | 24 | . | .
COc1ccccc1N=c1oc2cc(O)ccc2cc1C(=O)NCC1CCCO1 (configuration not stated) | 43 | -1 | -10 | 74* | 174* | 1 | 21* | 22*
COc1cccc(C(=O)COc2ccc3ccc(=O)oc3c2)c1 | -1 | 3 | 4 | 1 | -3 | 11 | . | .
COC(=O)c1ccccc1NC1CC(=O)N(c2c(C)cccc2C)C1=O (configuration not stated) | 6 | -1 | -5 | 88* | -2 | 12 | 48* | 49*
CC(=O)OC[C@H]1O[C@@H](Oc2cc3ccc(=O)oc3cc2OC(C)=O)[C@H](OC(C)=O)[C@@H](OC(C)=O)[C@@H]1OC(C)=O | . | . | . | 80* | . | . | 79* | 78*
CCc1cc2c(COC(=O)c3cccc(S(C)(=O)=O)c3)cc(=O)oc2cc1O | . | . | . | 508* | 9 | 15 | 568* | 559*
O=C1c2ccccc2NC(c2cccc(O)c2)N1Cc1ccco1 (configuration not stated) | 2 | -1 | 3 | 27* | 0 | 17 | 29* | 29*
CCN1CCN(C(=O)c2cc3c(=O)n4ccccc4nc3s2)CC1 | . | . | . | 55* | 12 | 0 | 44* | 57*
CC(C)C[C@H](NC(=O)c1ccco1)C(=O)N1CCC[C@H]1C(=O)NCc1ccccc1 | . | . | . | 1 | . | . | . | .
COc1cc2c[n+](C)c3c4ccccc4ccc3c2cc1OC | . | . | . | 26* | . | . | 10 | 16*
CCS(=O)(=O)Nc1cc(-c2nc3cccnc3s2)ccc1C | 4 | 4 | -7 | -3 | 2 | 9 | . | .
CC(C)(C)NC(=O)CSc1nnc(-c2ccncc2)n1Cc1ccccc1 | -1 | -2 | -2 | 1 | 8 | 26 | . | .
Cc1cccc(-c2cc(N3CCCN(C)CC3)n3nccc3n2)c1 | . | . | . | 29* | . | . | -3 | -3
O=C(CN1CCN(c2cccc(Cl)n2)CC1)N1CC(O)CO1 (configuration not stated) | -1 | 2 | -5 | 0 | 1 | 18 | . | .
CCNC(=S)NNC(=O)c1cccn(Cc2ccc(Cl)cc2Cl)c1=O | 2 | -1 | 4 | 32* | 1 | 30 | 31* | 47*
C/C=C/c1ccccc1OCCCN1CCC(C(O)(c2ccccc2)c2ccccc2)CC1 | . | . | . | 0 | . | . | . | .
SMILES | Runt-CBFb FRET | Wee1 stabilizer | Runt-SMMHC FRET | proKLK7 act | RanGTP-Impb inh | AI-2 QS modul | proKLK7 act conf | EDANS-DABCYL int | others
CC(=O)N1c2ccc(S(=O)(=O)N(C)c3cc(C)ccc3C)cc2CC1C (configuration not stated) | . | . | . | 0 | -1 | 4 | . | .
C[C@@H](NC(=O)c1[nH]cnc1C(=O)Nc1ccon1)c1ccccc1 | . | . | . | 0 | . | . | . | .
C#CCCOC(=O)N1C2=NC(C(=O)OC)=C(C(=O)OC)[C@@H]3N(C)c4ccccc4[C@]23C[C@H]1CO | . | . | . | 1 | -3 | 37 | . | .
CCOC(=O)CC1(C)NC(=O)c2c(C)sc(C(=O)OCC)c2N1 (configuration not stated) | 0 | -1 | -3 | 13* | 9 | 27 | -16 | -22
COc1ccc2oc(-c3ccccc3)c(C(N)=O)c2c1 | 2 | -2 | 2 | 13* | -1 | 14 | 10 | 18*
COc1ccc2ccccc2c1C=NNC(=O)c1cc(-c2ccc(C)c(C)c2)n[nH]1 | . | . | . | 49* | . | . | 22* | 15* | EDANS interf=>69
C=CCOC(=O)N1CCC(NS(=O)(=O)c2ccc3c(c2)CCN3C(C)=O)CC1 | . | . | . | -1 | . | . | . | .
Cc1c(C)c2c(OCC(=O)N3CCC(C(=O)O)CC3)cc3c(c2oc1=O)CCC(C)(C)O3 | . | . | . | . | 2 | 19 | . | .
Oc1cccc(/C=N/Nc2cc(N3CCOCC3)nc(N3CCOCC3)n2)c1 | 1 | 2 | 2 | -1 | 6 | 7 | . | .
Nc1ccccc1/C=C/c1ccccc1N | . | . | . | 85* | . | . | 61* | 66*
COC(=O)[C@]12C[C@H](CC(=O)NCc3ccc(C)o3)C(=O)N(CCC3=CCCCC3)C1=C[C@H](C(C)C)O[C@@H]2C1CC1 | . | . | . | 1 | . | . | . | .
N=c1c(C(=O)NCc2ccc(F)cc2)cc2c(=O)n3ccccc3nc2n1CC1CCCO1 (configuration not stated) | 10 | 2 | 60* | 21* | 199* | 15 | -59 | -54
Cc1cccc(N=c2oc3cc(O)ccc3cc2C(N)=O)c1 | 10 | 0 | 79* | 53* | -2 | 4 | 27* | 27*
CC(=O)Oc1ccc2c(=O)c(N3C(=O)c4ccccc4C3=O)c(C)oc2c1C | -1 | 2 | 1 | 27* | -3 | 33 | 34* | 31*
Cn1c(=O)c2[nH]c(-c3ccccc3Cl)c(O)c2n(C)c1=O | -16 | 0 | -109 | 58* | -102 | 16 | 71* | 77*
